# NR1D1 modulator: modulators of human Rev-erb alpha DNA binding | AID 1259318 | Rev-erbα–FITC-DNA binding, fluorescence polarization, 90 min | activity, % at 10 µM | 370,000 tested, 0.79% active;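 active = activity above about 14%, limit read from the data; passing the limit was not always enough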;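 note: 0% = DMSO wells with 35 nM protein and 100% = DMSO wells with 750 nM protein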
# NR2E3 ag-1: human photoreceptor-specific nuclear receptor agonism; Q9Y5X4; inhibition of corepressor binding, % at 3.98 µM; CHO-S Gal4-NCOR/VP16-NR2E3 two-hybrid, luciferase; 360,000 tested, 0.35% active;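 active = inhibition above the mean of all tested compounds plus 3 SD, cut at about 70% in these data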;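 note: 0% = DMSO with NR2E3 transfected cells and 100% = cells lacking NR2E3 construct; higher means lower luciferase signal from less NR2E3 corepressor binding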
# NR2E3 ag-2: NR2E3 (human) agonism; inhibition of corepressor binding, % at 4.78 µM; GST-NR2E3/biotin-RetCOR TR-FRET, 1536-well; 320,000 tested, 0.12% active; AID 2300; Q9Y5X4;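 active = percent inhibition above the cutoff of mean plus 3 SD of all tested compounds, set per screening campaign, cut at about 20% in these data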;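 note: 0% = DMSO wells and 100% = biotin wells as full block of FRET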
#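 Material – GST-tagged NR2E3 plus biotinylated RetCOR corepressor · Quantity – NR2E3 fusion 1.35 nM · Times – 5 h incubation at 4 °C · Medium – pH 7.5 Tris-based buffer · Technique – TR-FRET, Eu(K)-anti-GST donor, streptavidin-D2 acceptor, ex 340, em 617/671 nm · Benchmarks – high control biotin, low control 0.6% DMSO · Format – 1536-well plates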
# PG9 Ab binder: PG9 antibody binding by small molecule. TR-FRET gp120-PG9 antibody binding. inhibition, % at 6.7 µM. 360,000 tested, 0.43% active; in the data active = inhibition above about 8.5%
# Neddyl block: inhibitors of human cullin neddylation; AID 651699; calls only at 25 µM; P61081+Q13564; TR-FRET cullin neddylation, biochemical; 360,000 tested, 0.58% active; in the data active = inhibition above about 36%
# Target sequence (P61081 whole entry, looked up): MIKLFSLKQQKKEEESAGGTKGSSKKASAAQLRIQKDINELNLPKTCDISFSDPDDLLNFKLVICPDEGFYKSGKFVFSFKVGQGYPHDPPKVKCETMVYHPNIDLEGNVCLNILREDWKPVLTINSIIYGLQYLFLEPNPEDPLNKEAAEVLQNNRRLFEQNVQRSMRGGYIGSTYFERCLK
# Target sequence (Q13564 whole entry, looked up): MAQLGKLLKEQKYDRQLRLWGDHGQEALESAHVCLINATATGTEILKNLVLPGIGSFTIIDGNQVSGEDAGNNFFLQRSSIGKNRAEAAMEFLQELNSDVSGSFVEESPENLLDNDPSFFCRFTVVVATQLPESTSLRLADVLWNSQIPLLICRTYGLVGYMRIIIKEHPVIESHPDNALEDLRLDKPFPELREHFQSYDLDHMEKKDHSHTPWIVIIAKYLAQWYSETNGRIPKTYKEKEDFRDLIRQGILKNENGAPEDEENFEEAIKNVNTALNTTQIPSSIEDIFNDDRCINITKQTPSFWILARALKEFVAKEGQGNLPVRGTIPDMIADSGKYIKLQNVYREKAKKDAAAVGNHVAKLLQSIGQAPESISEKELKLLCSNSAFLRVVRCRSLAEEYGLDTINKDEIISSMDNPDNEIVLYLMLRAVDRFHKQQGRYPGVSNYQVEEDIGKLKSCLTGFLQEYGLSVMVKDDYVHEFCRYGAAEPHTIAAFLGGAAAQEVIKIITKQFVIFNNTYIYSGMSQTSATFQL
# Rev-erbA confirm: Rev-erb alpha (human) modulation, hit confirmation; shares compounds with NR1D1 modulator; Rev-erb alpha FITC-DNA binding, fluorescence polarization, 90 min; activation, % at 25 µM; 3,000 tested, 61% active;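 active = activation at or above a set limit, or at least 3 SD above the negative control mean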;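 note: 0% = 35 nM protein with DMSO and 100% = 750 nM protein high control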
# RORg counter: affects RORgamma DNA binding in a Rev-erb alpha counter-screen. shares compounds with NR1D1 modulator. purified RORgamma protein-FITC-DNA binding, fluorescence polarization. IC50, µM. 910 tested, 8% active. AID 1259320;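 active = Compounds whose fitted half-maximal concentration for disrupting protein-DNA binding is below 10 micromolar; the record names Rev-erb in its text, so the target is in doubt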
# * marks the source's active call; other numbers are inactive results; i = inactive; . = not tested or not shown. This is a sample that favours compounds with a hit; in the whole collection about 2% have one here.
SMILES,NR1D1 modulator,NR2E3 ag-1,NR2E3 ag-2,PG9 Ab binder,Neddyl block,Rev-erbA confirm,others
CSc1nc(-c2ccc(C)cc2)nc(N)c1C#N,30.6*,-5.2,0.4,1.6,i,8.3,
CC(C)CCCC(C)[C@H]1CCC2C3CC=C4C[C@@H](O)CC[C@]4(C)C3CC[C@@]21C (stereo not given in full),2.1,.,.,.,.,.,
CC(=O)c1sc(NC(=O)COc2c(C)cc(Cl)cc2C)nc1C,.,.,2.8,.,.,.,
CN1CC[C@@H]2CN(S(=O)(=O)c3ccccc3)[C@H](c3ccccc3Br)C[C@@H]21,-4.3,.,.,-1.4,.,.,
CCCCNC(=O)c1cc2nc3c(c(C(F)(F)F)n2n1)CCc1ccccc1-3,30.0*,-6.5,-0.2,-0.1,i,6.9,
O=C(CCl)N1c2ccccc2Oc2ccc3ccccc3c21,15.2*,-52.3,.,-3.0,i,10.2,
Cc1cccc(-c2cccc3c4c([nH]c23)[C@@H]2C[C@H](N(C)C(=O)OCc3ccccc3)[C@H]([C@H](C)O)CN2CC4)c1,-1.3,.,.,.,.,.,
COc1ccc(NC(=O)CSc2nc3ccccc3c(=O)n2-c2ccc3c(c2)OCO3)c(OC)c1,83.9*,-5.1,-6.5,-0.6,i,126.8*,RORg counter=>40
COc1ccc(-c2ccc3oc(-c4ccsc4)cc(=O)c3c2)cc1F,66.1*,-12.1,.,-7.4,i,30.6*,
CCN(CCOC(=O)Nc1ccc(Cl)cc1)C(=O)Nc1ccc(Cl)cc1,9.1,.,.,1.0,.,.,
CCN1C(=O)c2cccc3c(N)ccc(c23)C1=O,240.0*,-21.3,-5.8,-8.0,i,245.9*,RORg counter=5.26*
NC(COCc1ccccc1)c1csc(Nc2ccc(C(=O)c3ccccc3)cc2)n1 (stereo not given),-4.3,17.5,.,0.6,.,.,
CCCCCCCCCCCCNC[C@@H]1CSCCS(=O)(=O)N1,1.1,.,.,-0.9,.,.,
CCC(C)C(=O)O[C@H]1C[C@H](O)C=C2C=C[C@H](C)[C@H](CC[C@@H](O)C[C@@H](O)CC(=O)O)C21 (stereo not given in full),-0.1,.,.,.,.,.,
CC(=O)Nc1ccc(S(=O)(=O)Nc2ccc(Cl)nn2)cc1,-4.7,13.6,4.1,0.0,i,.,
CC1(C(=O)NS(=O)(=O)C2CC2)CCCN(C(=O)Cc2ccc3ccccc3c2)C1 (stereo not given),-2.2,-3.8,.,-0.9,i,.,
CCCSc1nc(SCC(=O)NCc2ccccc2)c2c3c(sc2n1)COC(C)(C)C3,45.3*,-13.8,0.1,-0.3,i,14.7,
O=C(COCc1ccccc1)N1CC[C@H]2[C@H](CCCN2Cc2cc(F)cc(F)c2)C1,-3.0,.,.,.,.,.,
CCOC(=O)[C@@]12CCCC3=C1N(CCC3)C(=O)[C@H]2CC(=O)NCCCOC,-1.8,.,.,.,.,.,
O=C(COc1nc2ccccc2nc1N1CCOCC1)N1CCc2ccccc21,96.5*,4.0,.,-2.3,i,61.6*,RORg counter=4.34*
O=C(CN1CCN(c2nc(-c3ccccc3)cs2)CC1)Nc1ccc(Cl)cc1,-3.4,.,.,.,.,.,
O=C(COc1ccccc1)Nc1c2c(nn1-c1ccccc1)CS(=O)C2 (stereo not given),0.0,-27.2,5.0,-1.0,i,.,
CC1=C(C(=O)OC2CCCCCCC2)C(c2cc3c(cc2Br)OCO3)CC(=O)N1 (stereo not given),22.8*,14.4,-2.6,1.2,i,29.6*,
Cc1ccc(NC(=O)CSc2nc3ccccc3c3nc4ccccc4n23)cc1,57.7*,-42.1,-2.5,2.8,i,10.2,
COc1cccc(NC(=O)Cn2nnc(C(=O)NCCc3ccccc3)c2N)c1,19.8*,15.7,-1.3,-2.5,i,5.3,
SMILES,NR1D1 modulator,NR2E3 ag-1,NR2E3 ag-2,PG9 Ab binder,Neddyl block,Rev-erbA confirm,others
Cc1ccc2c(c1)S(=O)(=O)c1ccc3ccccc3c1N2,31.6*,-22.2,.,-3.1,i,14.6*,
Cc1cc2oc(=O)cc(-c3ccccc3)c2c(C)c1-c1ccc(O)cc1,16.8*,1.6,.,-0.8,i,2.5,
O=S(=O)(c1ccccc1)c1nnn2c1nc(NC1CCN(Cc3ccccc3)CC1)c1cc(Cl)ccc12,24.5*,-19.2,2.4,-1.0,i,-0.1,
O=c1c2cc(Br)ccc2[nH]c(=S)n1Cc1ccccc1,39.0*,-71.8,-3.2,1.9,i,17.9*,
COc1ccc(C=C2CS(=O)(=O)CC(=Cc3ccc(OC)cc3)C2=O)cc1,-3.8,8.7,.,-1.2,i,.,
COC(=O)[C@]1(Cc2ccccc2)N[C@H](c2ccc(-c3cccc(Cl)c3)c(OC)c2)[C@@H]2C(=O)N(C)C(=O)[C@@H]21,25.1*,7.0,.,-3.6,i,17.2*,
Cc1ccc(OCCOc2ccc(Cl)cc2Cl)c(Br)n1,7.0,.,.,.,.,.,
C=CCn1c(=NC(=O)c2ccco2)sc2cc(C(=O)OCC)ccc21,29.1*,-48.8,-1.5,6.0,i,23.4*,
COc1ccc2c(CN3CCN(c4ccccc4F)CC3)cc(=O)oc2c1,-8.8,10.5,.,-1.9,i,.,
CC(=O)NC(CC(=O)OCC(=O)N1CCN(S(=O)(=O)c2ccc(C)cc2C)CC1)c1ccccc1 (stereo not given),1.3,18.4,1.0,-0.6,i,.,
N#CC1=C(N)Oc2cc3ccccc3cc2C1c1cccs1 (stereo not given),0.3,-59.4,4.0,-2.1,i,.,
Cc1cc(-c2nnc3sc(-c4ccc(Cl)cc4Cl)nn23)n[nH]1,45.0*,-18.2,2.7,6.5,i,39.6*,RORg counter=>40
N#C/C(=C\c1cn(-c2ccccc2)nc1-c1cc2ccccc2o1)c1nc2ccccc2[nH]1,-2.6,-50.8,-1.6,0.9,.,.,
O=C(O)C1(Nc2ccc(Br)cc2)CCCC1,4.5,-1.1,.,0.0,i,.,
COc1ccccc1-c1ccc2c(c1)C(C)(Cc1ccccc1C#N)C(=O)N2 (stereo not given),47.8*,33.5,.,0.2,i,41.6*,RORg counter=>40
O=Cc1ccc(/C=C2\c3ccccc3C(=O)N2c2ccccc2)o1,0.9,.,.,-3.6,.,.,
Fc1cccc2sc(Nc3nc4cc5c(cc4s3)OCCO5)nc12,33.9*,-57.4,3.2,-1.9,i,35.3*,RORg counter=>40
CC(=O)c1cc2c(cc1N/C(=N/S(=O)(=O)c1ccc(C)cc1)c1ccc(Cl)cc1)OCO2,91.8*,-9.3,4.2,-2.1,i,57.3*,RORg counter=>40
O=C1CCCC(O)=C1C=Nc1ccc2c(c1)oc1ccccc12,29.9*,-23.9,0.6,0.4,i,28.3*,
COc1ccccc1C(=O)N1CCCC(c2nc(-c3cccs3)no2)C1 (stereo not given),-2.4,.,.,.,.,.,
O=C1c2ccccc2C(=O)N1c1ccccc1,7.7,-21.8,.,-1.2,i,.,
CCn1c2ccccc2c2nc3cc(C(=O)O)ccc3nc21,-3.1,-13.7,.,-1.1,i,.,
CCCCc1nnc(NC(=O)C2CCN(c3ncnc4sc(C)c(C)c34)CC2)s1,18.9*,3.1,0.4,3.9,i,11.2,
